Source: PubChem (several laboratories)
A3G deaminase: APOBEC3G DNA deaminase inhibitors, primary screen, biochemical, fluorescence, single-stranded DNA substrate, uHTS | DNA dC->dU-editing enzyme APOBEC-3G (Homo sapiens), Q9HC16 | recombinant A3G, ssDNA deamination FAM/TAMRA fluorescence | inhibition, % at 20 µM | 330,000 tested, 0.28% active | AID 493012, 2011;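 active = inhibition of at least 40% at 20 µM, with no more than 30% in the related APOBEC3A deaminase screen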;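 note: plate controls were DMSO wells with A3G for no effect and wells lacking A3G enzyme for full effect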
C2C12 statin: suppressors of statin myotoxicity in C2C12 myotubes, primary screen, cell-based, single point, plate reader; C2C12 myotubes + simvastatin, ATP luminescence, 48 h; scaled: DMSO 0, geranylgeraniol control 100; rescue of ATP level, % at 7.49 µM; 330,000 tested, 0.78% active; AID 602340, 2012;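 active = mean ATP rescue above about 67%, or every replicate alone reaching that limit, limit read from the data, passing the limit was not always enough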;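 note: myotubes were challenged with 10 µM simvastatin during compound exposure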
ASAP1 inh: inhibitors of human ASAP1 ArfGAP activity, primary screen, biochemical, fluorescence polarization | Arf-GAP with SH3 domain, ANK repeat and PH domain-containing protein 1 (Homo sapiens), … | ASAP1-stimulated ARF1 GTP hydrolysis, GDP FP detection | inhibition, % at 16.5 µM | 360,000 tested, 0.19% active | AID 624377, 2012; in the data active = inhibition above about 25%;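 note: 0% = vehicle with enzyme and substrate and 100% = no enzyme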
ARFGAP1 inh: inhibitors of rat ARFGAP1 GAP activity, primary screen, biochemical, fluorescence polarization, GDP tracer. Arfgap1-stimulated ARF1 GTP hydrolysis, GDP FP detection. ADP-ribosylation factor GTPase-activating protein 1 (Rattus norvegicus), Q62848. AID 651572, 2012. inhibition, % at 16.5 µM. 360,000 tested, 0.26% active;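 active = inhibition above a per-plate limit, mean inhibition of low control wells plus 3 SD, cut at about 25% in these data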;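 note: 0% = DMSO wells with enzyme and 100% = wells lacking Arfgap1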
Target sequence (Q62848 1-136 limits assumed): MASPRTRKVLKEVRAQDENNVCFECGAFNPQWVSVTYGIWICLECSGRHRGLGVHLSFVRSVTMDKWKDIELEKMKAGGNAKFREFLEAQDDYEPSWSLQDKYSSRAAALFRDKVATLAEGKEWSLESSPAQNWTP
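Material – truncated rat Arfgap1 GAP domain · Buffer or medium – HEPES-based buffer, pH 7.5 · Reagent – human ARF1(Δ1-17)-GTP substrate · Dosing – 16.5 µM single point, 1.26% DMSO · Schedule – GTP hydrolysis reaction 2 h at 25 °C · Technique – GDP detection by fluorescence polarization · Benchmarks – No-Arfgap1 wells (100%) versus DMSO full-reaction wells (0%) · Repeats – single replicate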
Mot1-301 SUMO: yeast Mot1-301 growth rescue at high temperature, primary screen, SUMOylation pathway inhibitor project, S. cerevisiae, ATP luminescence, 38.5C | growth rescue, % at 18.8 µM | AID 2716, 2010 | 320,000 tested, 1% active | S. cerevisiae Mot1-301 growth rescue; percent above DMSO median, 100 means doubled;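 active = every valid replicate shows activation above 250% relative to neutral control wells; inactive = the rest, any valid replicate at or below 250%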;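 note: OY570 slx delta 5 strain wells were the positive control but not used for scaling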
A3A deaminase: APOBEC3A ssDNA deaminase inhibitors, primary screen, selectivity assay for APOBEC3G inhibitor project, biochemical, FAM/TAMRA oligo cleavage fluorescence; DNA dC->dU-editing enzyme APOBEC-3A (Homo sapiens), P31941; recombinant A3A, FAM/TAMRA ssDNA deamination fluorescence; inhibition, % at 20 µM; 330,000 tested, 0.41% active;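 active = at least 40% inhibition at 20 µM here, with at most 30% in a related deaminase screen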;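 note: plate controls were A3A with DMSO for no effect and wells lacking A3A enzyme for full effect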
Target sequence (P31941 whole entry, looked up): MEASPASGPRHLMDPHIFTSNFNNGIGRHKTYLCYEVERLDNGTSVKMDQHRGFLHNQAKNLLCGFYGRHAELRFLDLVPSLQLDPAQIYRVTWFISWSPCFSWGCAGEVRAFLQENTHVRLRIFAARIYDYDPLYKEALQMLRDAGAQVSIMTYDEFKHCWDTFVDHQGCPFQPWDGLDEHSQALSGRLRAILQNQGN
APOBEC3A confirm: APOBEC3A deaminase inhibitors, retest, confirmation, selectivity assay for APOBEC3G inhibitor project, biochemical, single concentration, fluorescence readout; shares compounds with A3A deaminase; recombinant A3A, ssDNA deaminase UDG fluorescence assay; inhibition, % at 20 µM; 1,400 tested, 63% active; AID 493151, 2011;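 active = inhibition reaching a set limit, 80% of the first screen's cutoff, at 20 µM in any replicate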;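 note: plate controls were DMSO wells with A3A for no effect and wells lacking A3A enzyme for full effect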
UDG A3A counter: E. coli UDG inhibitors, confirmation, counter-screen for APOBEC3A inhibitor project, biochemical, single concentration, fluorescence, FAM/TAMRA oligo | shares compounds with A3A deaminase | UDG counterscreen, FAM/TAMRA uracil oligo fluorescence | inhibition, % at 20 µM | 1,000 tested, under 10 active | AID 504714, 2011; call rule not given here
An asterisk follows results filed as active. Rows were chosen to be rich in hits. Some 2.1% of all compounds tested hit in one or more screens of this group.

Results for COC(=O)[C@@H]1[C@@H](CO)[C@@H]2Cn3c(ccc(-c4cccc(F)c4)c3=O)[C@H]1N2C(=O)CC1CC1 ?
C2C12 statin: -7

How did O=C1NC(=O)N(c2ccc3c(c2)OCO3)C(=O)/C1=C\c1ccc(-c2ccccc2C(=O)O)o1 do in these assays?
A3G deaminase: 26; ASAP1 inh: 3; ARFGAP1 inh: 7; Mot1-301 SUMO: -11; A3A deaminase: 76*; APOBEC3A confirm: 65*; UDG A3A counter: -2

What do the screens show for `COC(=O)[C@H]1[C@H](CO)[C@H]2Cn3c(ccc(-c4ccccc4F)c3=O)[C@@H]1N2C(=O)C1CC1`?
C2C12 statin: -3

Results for COc1ccc(CN2C(=O)NC(=O)/C(=C\c3ccco3)C2=O)cc1 ?
A3G deaminase: 26; C2C12 statin: 2; ASAP1 inh: 6; ARFGAP1 inh: -8; Mot1-301 SUMO: 22; A3A deaminase: 47*; APOBEC3A confirm: 62*; UDG A3A counter: 2

Results for O=Cc1c(C(=O)O)n(Cc2ccccc2Cl)c2ccccc12 ?
A3G deaminase: -5; ASAP1 inh: 7; ARFGAP1 inh: -5; Mot1-301 SUMO: 13; A3A deaminase: -6

What do the screens show for `N#Cc1cccc(-c2ccc([C@H]3[C@H](CO)N4CCCCN(C(=O)Cc5cccnc5)C[C@@H]34)cc2)c1`?
C2C12 statin: -14

What do the screens show for `O=C(O)[C@@H]1[C@@H](CO)[C@@H]2Cn3c(ccc(-c4ccccc4)c3=O)[C@H]1N2CC1CCCCC1`?
C2C12 statin: 13

Results for C=Cc1ccc(Cn2c(C(=O)O)c(C=O)c3ccccc32)cc1 ?
A3G deaminase: 5; ASAP1 inh: -13; ARFGAP1 inh: -10; Mot1-301 SUMO: -20; A3A deaminase: 74*; APOBEC3A confirm: 17

Results for COc1ccc(N=C2SCCCN2C)cc1 ?
A3G deaminase: 24; C2C12 statin: 4; ASAP1 inh: 6; ARFGAP1 inh: 9; Mot1-301 SUMO: 12; A3A deaminase: 48*; APOBEC3A confirm: 72*; UDG A3A counter: 1

Results for C[N+]1(C)[C@@H]2CC[C@H]1CC(OC(=O)C(c1ccccc1)c1ccccc1)C2 (stereo not given in full) ?
A3G deaminase: 21; C2C12 statin: -2; ASAP1 inh: -2; ARFGAP1 inh: 14; Mot1-301 SUMO: -11; A3A deaminase: 46*; APOBEC3A confirm: 61*

How did CC(C)(C#CCCCCC#CC(C)(C)[N+](C)(C)C)[N+](C)(C)C do in these assays?
A3G deaminase: 14; Mot1-301 SUMO: 4; A3A deaminase: 51*; APOBEC3A confirm: 46*

How did CN(C)c1ccc(/C=C2/C(=O)NC(=O)N(Cc3ccco3)C2=O)cc1 do in these assays?
A3G deaminase: 20; C2C12 statin: 0; ASAP1 inh: -10; ARFGAP1 inh: -3; Mot1-301 SUMO: 383*; A3A deaminase: 60*; APOBEC3A confirm: 39*; UDG A3A counter: -4

What do the screens show for `COc1ccc2c3c1OC1C(O)C=CC4C(C2)[N+](C)(C)CCC341` (stereo not given)?
A3G deaminase: 16; C2C12 statin: 6; ASAP1 inh: -1; ARFGAP1 inh: 6; Mot1-301 SUMO: 49; A3A deaminase: 71*; APOBEC3A confirm: 51*

Results for C=C1N2CCC(CC2)C1(O)c1ccc(C)cc1 (stereo not given) ?
A3G deaminase: -6; C2C12 statin: -6; ASAP1 inh: 5; ARFGAP1 inh: 1; Mot1-301 SUMO: -6; A3A deaminase: -6

How did CC(C)[N+](C)(CCC(C(N)=O)(c1ccccc1)c1ccccc1)C(C)C do in these assays?
A3G deaminase: 15; C2C12 statin: -1; ASAP1 inh: 3; ARFGAP1 inh: -1; Mot1-301 SUMO: -18; A3A deaminase: 68*; APOBEC3A confirm: 83*; UDG A3A counter: 3

How did CCCNC(=O)[C@H]1[C@H](CO)[C@H]2Cn3c(cccc3=O)[C@@H]1N2CCC do in these assays?
C2C12 statin: -26

What do the screens show for `CCN1[C@@H]2c3ccc(-c4ccc(OC)cc4)c(=O)n3C[C@H]1[C@H](CO)[C@H]2C(=O)OC`?
C2C12 statin: 10

What do the screens show for `CCCCCCC[n+]1ccc(-c2cc[n+](CCCCCCC)cc2)cc1`?
A3G deaminase: 28; ASAP1 inh: 0; ARFGAP1 inh: -3; Mot1-301 SUMO: -12; A3A deaminase: 58*; APOBEC3A confirm: 75*; UDG A3A counter: -2

How did c1ccc2c[n+](CCCCCCCCCC[n+]3ccc4ccccc4c3)ccc2c1 do in these assays?
ASAP1 inh: -5; ARFGAP1 inh: -2

Results for O=C(Cc1ccccc1)N1C[C@H]2[C@@H](c3ccccc31)[C@@H](CO)N2Cc1ccccc1 ?
C2C12 statin: 3

Results for C=C1C(O)(c2ccccc2)C2CC[N+]1(C)CC2 (stereo not given) ?
A3G deaminase: 22; C2C12 statin: 5; ASAP1 inh: 3; ARFGAP1 inh: -7; Mot1-301 SUMO: 1; A3A deaminase: 76*; APOBEC3A confirm: 74*; UDG A3A counter: 5

How did C[N+]12CCC(CC1)C(C#N)(N1CCOCC1)C2 (stereo not given) do in these assays?
A3G deaminase: 17; ASAP1 inh: -7; ARFGAP1 inh: 8; Mot1-301 SUMO: -1; A3A deaminase: 46*; APOBEC3A confirm: 81*; UDG A3A counter: -1
